Assay results taken from ChEMBL document CHEMBL4382240, “Discovery of novel 2,5-dihydroxyterephthalamide derivatives as multifunctional agents for the treatment of Alzheimer's disease” (Bioorg Med Chem, 2018).

How the values were obtained:
[1] = target: T1, Amyloid-beta precursor protein (Homo sapiens, UniProt P05067); assay: Inhibition of human amyloid beta (1 to 42) self-induced aggregation at 25 uM after 24 hrs by Thioflavin T based fluorometric assay relative to control
Procedure, shortened: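 Aβ1-42 (25 µM final) incubated with compound (25 µM final) in 50 mM phosphate buffer, pH 7.4, for 24 h at 37 °C under a sealing film. ThT (5 µM) in 50 mM glycine-NaOH, pH 8.5, then added and fluorescence measured. Triplicate; mean ± SD of three independent experiments.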

Acetylcholinesterase [2] = target: Acetylcholinesterase (Electrophorus electricus, UniProt O42275); assay: Inhibition of electric eel AChE using acetylthiocholine iodide as substrate after 15 mins by Ellman's method
[3] = Inhibition of Cu2+ induced human amyloid beta (1 to 42) aggregation at 25 uM after 24 hrs by Thioflavin T based fluorometric assay relative to control
Procedure, shortened: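 Aβ1-42 (25 µM) and Cu2+ (25 µM) in HEPES buffer (20 mM, pH 6.6, 150 mM NaCl), with or without compound (25 µM final), incubated 24 h at 37 °C. ThT (5 µM) in glycine-NaOH, pH 8.5, added and fluorescence read. Triplicate; three independent experiments.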

[4] = Antioxidant activity assessed as trolox equivalent of APPH-induced radical scavenging activity at 5 uM preincubated for 15 mins followed by AAPH addition measured every minute for 90 mins by ORAC fluorescein assay; type: functional
Procedure, shortened: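 ORAC-FL in 75 mM phosphate buffer, pH 7.4. Fluorescein (150 nM final) and sample (tested at 1–10 µM) incubated 15 min at 37 °C. AAPH (12 mM final) then added, and fluorescence (ex 485/em 535 nm) read every minute for 90 min. Trolox standard 1–8 µM; result expressed as µM Trolox equivalent per µM compound. Duplicate wells; three independent experiments.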

Acetylcholinesterase [5] = target: T2, Acetylcholinesterase (Rattus norvegicus, UniProt P37136); assay: Inhibition of rat cortex AChE using acetylthiocholine iodide as substrate after 15 mins by Ellman's method
T2 sequence (P37136 whole entry): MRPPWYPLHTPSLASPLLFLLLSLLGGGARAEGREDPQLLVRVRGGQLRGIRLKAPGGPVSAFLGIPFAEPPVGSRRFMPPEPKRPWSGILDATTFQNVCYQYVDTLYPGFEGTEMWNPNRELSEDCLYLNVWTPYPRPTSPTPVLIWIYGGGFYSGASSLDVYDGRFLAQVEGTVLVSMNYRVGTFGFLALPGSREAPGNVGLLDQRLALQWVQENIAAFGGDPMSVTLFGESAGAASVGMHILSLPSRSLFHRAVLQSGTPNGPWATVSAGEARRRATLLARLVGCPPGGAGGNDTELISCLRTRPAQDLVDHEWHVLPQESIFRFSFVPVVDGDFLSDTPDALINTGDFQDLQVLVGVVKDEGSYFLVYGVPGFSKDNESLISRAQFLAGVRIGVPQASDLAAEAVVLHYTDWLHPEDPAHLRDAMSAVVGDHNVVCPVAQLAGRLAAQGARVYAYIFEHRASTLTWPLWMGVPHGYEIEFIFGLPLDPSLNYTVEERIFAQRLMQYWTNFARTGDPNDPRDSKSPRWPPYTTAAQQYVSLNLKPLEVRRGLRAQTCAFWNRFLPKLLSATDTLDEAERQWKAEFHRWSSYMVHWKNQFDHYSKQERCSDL

Butyrylcholinesterase = Butyrylcholinesterase (Rattus norvegicus, UniProt Q9JKC1); assay: Inhibition of rat serum BuChE using butyrylthiocholine iodide as substrate after 15 mins by Ellman's method; type: ADME
[6] = Disaggregation of Cu2+ induced preformed fibrils of human amyloid beta (1 to 42) at 25 uM after 24 hrs by Thioflavin T based fluorometric assay relative to control
Procedure, shortened: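 Aβ1-42 (25 µM) with Cu2+ (25 µM) in HEPES buffer pre-aggregated 24 h at 37 °C. Compound (25 µM) then added for a further 24 h at 37 °C. Fibril content measured by ThT fluorescence (glycine-NaOH, pH 8.5). Triplicate; three independent experiments.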

[7] = target: T1, Amyloid-beta precursor protein; assay: Disaggregation of self-induced preformed fibrils of human amyloid beta (1 to 42) at 25 uM after 24 hrs by Thioflavin T based fluorometric assay relative to control
Procedure, shortened: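 Aβ1-42 diluted in HEPES buffer (20 mM, pH 6.6, 150 mM NaCl) and pre-aggregated 24 h at 37 °C. Compound (25 µM) then added for another 24 h at 37 °C on a sealed plate. Remaining fibrils read by ThT fluorescence in glycine-NaOH, pH 8.5. Triplicate; three independent experiments.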

[8] = target: T1, Amyloid-beta precursor protein; assay: Inhibition of human amyloid beta (1 to 42) self-induced aggregation after 24 hrs by Thioflavin T based fluorometric assay
Procedure, shortened: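 Self-induced Aβ1-42 aggregation (25 µM peptide) in phosphate buffer, pH 7.4, for 24 h at 37 °C with varying compound concentrations. Aggregation read by ThT fluorescence (5 µM ThT, glycine-NaOH pH 8.5).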

[9] = Anti-inflammatory activity in […] cells assessed as inhibition of LPS-stimulated NO release at 10 uM preincubated for 30 mins followed by LPS stimulation and measured after 24 hrs by Griess reagent based assay relative to control; type: functional; conditions: BV-2
Procedure, shortened: (§1)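 BV-2 cells cultured 24 h in DMEM (10% FBS, glutamine, pyruvate, pen/strep) at 37 °C, 5% CO2. Compound (DMSO stock diluted in PBS) added 30 min before LPS (1.0 µg/mL), then 24 h. Nitrite in supernatant measured by Griess reagent for 10 min at room temperature, A540, against a NaNO2 standard curve. Triplicate wells; mean ± SD of three independent experiments.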

[10] = Anti-inflammatory activity in […] cells assessed as inhibition of LPS-stimulated NO release at 2.5 uM preincubated for 30 mins followed by LPS stimulation and measured after 24 hrs by Griess reagent based assay relative to control; type: functional; conditions: BV-2; procedure, shortened: as §1
[11] = Anti-inflammatory activity in […] cells assessed as inhibition of LPS-stimulated TNFalpha release at 10 uM preincubated for 30 mins followed by LPS stimulation and measured after 24 hrs by ELISA relative to control; type: functional; conditions: BV-2
Procedure, shortened: (§2)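 Confluent BV-2 cells in DMEM preincubated 30 min with compound, tested over 0.5–10 µM, then stimulated with LPS (1.0 µg/mL) for 24 h. Released TNF-α measured by ELISA following kit instructions. Triplicate wells; mean ± SD of three independent experiments.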

[12] = Cytotoxicity against […] cells assessed as decrease in cell viability up to 10 uM measured after 24 hrs by MTT assay; type: cell-based
Procedure, shortened: (§3)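 BV-2 cells grown 24 h, then treated with compound (0.5, 2.5, 10.0 µM) for 30 min, with or without LPS (1.0 µg/mL), for a further 24 h. MTT (5 mg/mL) added for 4 h, formazan dissolved in DMSO, A490 read. Viability given as percent of untreated cells. Triplicate wells; three independent experiments.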

[13] = Anti-inflammatory activity in […] cells assessed as inhibition of LPS-stimulated TNFalpha release at 2.5 uM preincubated for 30 mins followed by LPS stimulation and measured after 24 hrs by ELISA relative to control; type: functional; conditions: BV-2; procedure, shortened: as §2
[14] = Cytotoxicity against […] cells assessed as decrease in cell viability up to 10 uM preincubated for 30 mins followed by LPS stimulation and measured after 24 hrs by MTT assay; type: cell-based; procedure, shortened: as §3

T1 sequence (P05067 whole entry): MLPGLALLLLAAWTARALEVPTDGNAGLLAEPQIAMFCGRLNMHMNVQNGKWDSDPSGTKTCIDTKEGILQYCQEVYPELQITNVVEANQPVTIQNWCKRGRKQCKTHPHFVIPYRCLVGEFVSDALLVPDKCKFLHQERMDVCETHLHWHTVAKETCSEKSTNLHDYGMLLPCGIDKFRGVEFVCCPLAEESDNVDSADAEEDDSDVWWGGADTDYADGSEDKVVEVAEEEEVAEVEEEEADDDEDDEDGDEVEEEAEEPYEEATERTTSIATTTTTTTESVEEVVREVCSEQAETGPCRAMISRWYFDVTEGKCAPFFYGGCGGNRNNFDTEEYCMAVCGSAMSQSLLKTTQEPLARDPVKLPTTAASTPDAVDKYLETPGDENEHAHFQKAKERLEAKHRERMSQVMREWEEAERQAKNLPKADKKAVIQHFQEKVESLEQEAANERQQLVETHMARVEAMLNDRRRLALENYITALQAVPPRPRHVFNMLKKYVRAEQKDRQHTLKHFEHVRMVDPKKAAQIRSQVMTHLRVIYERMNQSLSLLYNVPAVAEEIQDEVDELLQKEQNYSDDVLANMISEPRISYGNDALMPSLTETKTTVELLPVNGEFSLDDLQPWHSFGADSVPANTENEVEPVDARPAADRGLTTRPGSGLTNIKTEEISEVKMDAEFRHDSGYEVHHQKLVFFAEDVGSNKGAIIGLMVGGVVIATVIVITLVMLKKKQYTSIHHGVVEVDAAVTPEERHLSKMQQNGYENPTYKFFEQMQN
Butyrylcholinesterase, sequence (Q9JKC1 whole entry): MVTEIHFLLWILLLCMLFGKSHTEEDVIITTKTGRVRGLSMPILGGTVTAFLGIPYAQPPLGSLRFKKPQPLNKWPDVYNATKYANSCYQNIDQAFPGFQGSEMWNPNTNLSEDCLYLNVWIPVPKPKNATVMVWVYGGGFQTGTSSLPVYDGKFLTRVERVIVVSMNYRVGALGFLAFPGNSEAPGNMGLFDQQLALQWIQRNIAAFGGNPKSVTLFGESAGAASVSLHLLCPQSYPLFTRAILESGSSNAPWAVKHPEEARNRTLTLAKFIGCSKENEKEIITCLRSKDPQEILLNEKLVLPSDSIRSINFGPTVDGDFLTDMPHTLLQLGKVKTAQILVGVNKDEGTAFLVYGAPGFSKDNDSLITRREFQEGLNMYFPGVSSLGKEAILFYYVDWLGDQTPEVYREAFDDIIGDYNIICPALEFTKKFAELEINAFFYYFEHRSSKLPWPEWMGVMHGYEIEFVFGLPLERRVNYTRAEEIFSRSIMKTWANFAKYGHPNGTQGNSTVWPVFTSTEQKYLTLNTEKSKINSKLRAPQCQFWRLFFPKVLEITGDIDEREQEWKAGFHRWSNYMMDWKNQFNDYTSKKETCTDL
Acetylcholinesterase (Electrophorus electricus, UniProt O42275), sequence (O42275 whole entry): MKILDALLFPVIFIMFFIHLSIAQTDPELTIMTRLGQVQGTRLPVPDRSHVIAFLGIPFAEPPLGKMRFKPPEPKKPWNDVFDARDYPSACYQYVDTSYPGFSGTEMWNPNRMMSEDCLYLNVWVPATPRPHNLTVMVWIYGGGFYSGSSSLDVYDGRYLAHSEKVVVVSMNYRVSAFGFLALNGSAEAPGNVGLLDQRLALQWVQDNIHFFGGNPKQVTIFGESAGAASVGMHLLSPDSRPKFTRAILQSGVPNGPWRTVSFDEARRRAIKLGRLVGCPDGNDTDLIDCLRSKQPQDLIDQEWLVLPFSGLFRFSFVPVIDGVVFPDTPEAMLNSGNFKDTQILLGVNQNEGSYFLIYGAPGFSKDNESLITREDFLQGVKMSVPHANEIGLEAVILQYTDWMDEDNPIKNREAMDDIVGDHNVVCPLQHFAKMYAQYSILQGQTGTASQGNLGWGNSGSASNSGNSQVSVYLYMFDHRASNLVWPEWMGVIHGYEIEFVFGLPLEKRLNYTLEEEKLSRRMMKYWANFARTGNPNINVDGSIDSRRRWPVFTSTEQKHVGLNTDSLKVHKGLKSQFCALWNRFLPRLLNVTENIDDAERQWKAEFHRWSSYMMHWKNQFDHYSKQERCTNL

| Structure (SMILES) | inhibition [1] [%] | IC50 (Acetylcholinesterase [2]) [µM] | inhibition [3] [%] | Activity [4] [equiv] | IC50 (Acetylcholinesterase [5]) [µM] | IC50 (Butyrylcholinesterase) [µM] | Activity [6] [%] | Activity [7] [%] | IC50 [8] [µM] | inhibition at 10 µM [9] [%] | inhibition at 2.5 µM [10] [%] | inhibition at 10 µM [11] [%] | Activity [12] | inhibition at 2.5 µM [13] [%] | Activity [14] |
| --- | --- | --- | --- | --- | --- | --- | --- | --- | --- | --- | --- | --- | --- | --- | --- |
| O=C(NCCCCN1CCOc2ccccc2C1)c1cc(O)c(C(=O)NCCCCN2CCOc3ccccc3C2)cc1O | 71.6 | 64.8 | 74 | 1.02 | 30.8 | > 100 | 85.3 | 67.4 | 5.47 | – | – | – | – | – | – |
| CN(CCCCNC(=O)c1cc(O)c(C(=O)NCCCCN(C)Cc2ccccc2)cc1O)Cc1ccccc1 | 90 | 12.6 | 77.6 | 1.52 | 5.21 | > 100 | 77.9 | 67.7 | 3.55 | – | – | – | – | – | – |
| CCN(CCCNC(=O)c1cc(O)c(C(=O)NCCCN(CC)Cc2ccccc2)cc1O)Cc1ccccc1 | 81 | 26.8 | 57.6 | 0.95 | 7.8 | > 100 | 70.6 | 62.7 | 4.2 | – | – | – | – | – | – |
| COc1cc(/C=C/C(=O)CC(=O)/C=C/c2ccc(O)c(OC)c2)ccc1O | – | – | 66 | – | – | – | 54.7 | – | – | – | – | – | – | – | – |
| O=C(O)c1cc(O)c(C(=O)O)cc1O | 4.7 | > 100 | 8.1 | 4.7 | > 100 | > 100 | – | – | – | 12.5 | 8.3 | 18.2 | Non-Toxic | 5.9 | Non-Toxic |
| CN(CCCNC(=O)c1cc(O)c(C(=O)NCCCN(C)Cc2ccccc2)cc1O)Cc1ccccc1 | 85 | 14.1 | 81.2 | 1.21 | 11.3 | > 100 | 71.3 | 68.5 | 3.98 | – | – | – | – | – | – |
| COc1ccccc1CN(C)CCCNC(=O)c1cc(O)c(C(=O)NCCCN(C)Cc2ccccc2OC)cc1O | 93.5 | 39.7 | 70.4 | 1.37 | 9.21 | 17.3 | 73.5 | 70.1 | 3.63 | – | – | – | – | – | – |
| CCN(CCCCNC(=O)c1cc(O)c(C(=O)NCCCCN(CC)Cc2ccc(N(C)C)cc2)cc1O)Cc1ccc(N(C)C)cc1 | 99.9 | 47.4 | 82.5 | 3.23 | 27.4 | > 100 | 84.7 | 60.4 | 3.16 | – | – | – | – | – | – |
